In ChEMBL document CHEMBL1828629, “Identification of a non-phosphorylated, cell permeable, small molecule ligand for the Stat3 SH2 domain” (Bioorg Med Chem Lett, 2011):
Blank lines part the entries; values can stand above or below the compound they belong to. Calls of active or inactive are those of the source. The rule behind the calls is not given here.

Experiments:
[1] = target: T1, Signal transducer and activator of transcription 3 (Homo sapiens, UniProt P40763); test: Inhibition of STAT3 using fluorescent probe 5-carboxyfluorescein-GpYLPQTV-NH2 after 15 mins by fluorescence polarisation assay
[2] = target: T2, Signal transducer and activator of transcription 3 (Mus musculus, UniProt P42227); test: Inhibition of STAT3 in mouse NIH3T3/vSrc nuclear extract assessed as disruption of the Stat3-DNA complex pre-incubated for 30 mins by EMSA analysis
Summary of the method: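 NIH3T3/vSrc nuclear extracts were pre-incubated with a range of compound concentrations for 30 min at room temperature. They were then incubated with 32P-labelled hSIE probe (c-fos m67 variant) for 30 min at 30 °C and resolved by EMSA. Stat3 DNA-binding bands were quantified as percent of control, and IC50 was derived from those plots.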

[3] = target: T1, Signal transducer and activator of transcription 3; details: JJN3, 20 uM
[4] = target: T1, Signal transducer and activator of transcription 3; details: JJN3, 20 uM; remark: listed apart in the source
[5] = target: T1, Signal transducer and activator of transcription 3; details: JJN-3, 20 uM
[6] = target: T1, Signal transducer and activator of transcription 3; details: MDA-MB-468, 20 uM
[7] = target: T1, Signal transducer and activator of transcription 3; details: JJN3, 20 uM; remark: listed apart in the source
[8] = target: T1, Signal transducer and activator of transcription 3; details: MDA-MB-468, 20 uM; remark: listed apart in the source
[9] = Solubility of the compound in water; type: physicochemical; details: buffer
[10] = target: T1, Signal transducer and activator of transcription 3; details: MDA-MB-468, 20 uM; remark: listed apart in the source
[11] = target: T1, Signal transducer and activator of transcription 3; details: MDA-MB-468, 20 uM; remark: listed apart in the source
[12] = Cytotoxicity against human JJN-3 cells after 72 hrs by MTS assay; type: functional, cell-based; details: JJN-3, 72 h
[13] = target: T1, Signal transducer and activator of transcription 3; test: Inhibition of STAT3 phosphorylation in human MDA468 cells at 100 uM after 24 hrs by Western blotting; type: cell-based; details: MDA-MB-468
Summary of the method: (§1)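 Intact MDA-468 or JJN3 cells were treated for 24 h, with DMSO as the untreated control. Cells were lysed in Tris-HCl/EDTA/1% NP-40/150 mM NaCl for 30 min on ice, freeze-thawed once at −80 °C and centrifuged at 12000g for 15 min. Whole-cell lysates were run on 6.5–15% SDS-PAGE and immunoblotted for pY705Stat3 and total Stat3.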

[14] = target: T3, Signal transducer and activator of transcription 1 (Mus musculus, UniProt P42225); test: Inhibition of mouse STAT1 using fluorescent probe 5-carboxyfluorescein-GpYLPQTV-NH2 after 30 mins by fluorescence polarisation assay
T3 sequence (P42225 whole entry): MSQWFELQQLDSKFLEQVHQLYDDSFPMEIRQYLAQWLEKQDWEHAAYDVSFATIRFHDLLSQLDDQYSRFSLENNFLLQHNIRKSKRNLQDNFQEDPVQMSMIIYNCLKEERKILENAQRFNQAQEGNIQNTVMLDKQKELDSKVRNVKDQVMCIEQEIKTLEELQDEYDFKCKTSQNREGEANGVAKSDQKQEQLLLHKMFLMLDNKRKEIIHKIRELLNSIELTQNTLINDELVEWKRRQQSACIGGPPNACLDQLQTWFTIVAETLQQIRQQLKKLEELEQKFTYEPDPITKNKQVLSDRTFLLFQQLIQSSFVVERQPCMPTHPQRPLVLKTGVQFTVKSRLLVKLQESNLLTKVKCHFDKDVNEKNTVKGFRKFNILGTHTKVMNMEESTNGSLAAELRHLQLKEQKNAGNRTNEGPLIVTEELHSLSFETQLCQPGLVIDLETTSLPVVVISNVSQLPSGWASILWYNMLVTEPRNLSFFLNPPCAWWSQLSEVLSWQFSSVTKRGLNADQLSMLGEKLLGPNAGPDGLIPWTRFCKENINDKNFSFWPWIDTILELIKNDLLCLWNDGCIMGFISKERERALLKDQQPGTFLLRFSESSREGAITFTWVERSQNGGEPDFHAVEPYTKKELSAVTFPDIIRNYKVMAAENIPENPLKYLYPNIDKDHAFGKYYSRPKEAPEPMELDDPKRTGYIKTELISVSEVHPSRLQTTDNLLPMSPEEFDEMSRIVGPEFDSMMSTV

[15] = target: T1, Signal transducer and activator of transcription 3; test: Inhibition of STAT3 phosphorylation in human JJN-3 cells at 100 uM after 24 hrs by Western blotting; type: cell-based; summary of the method: as §1
[16] = Inhibition of mouse STAT5 using fluorescent probe 5-carboxyfluorescein-GpYLPQTV-NH2 after 30 mins by fluorescence polarisation assay
[17] = target: T2, Signal transducer and activator of transcription 3; test: Inhibition of mouse STAT3 SH2 domain using fluorescent probe 5-carboxyfluorescein-GpYLPQTV-NH2 after 30 mins by fluorescence polarisation assay
[18] = test system: DU-145; test: Cytotoxicity against human DU145 cells after 72 hrs by MTS assay; type: functional, cell-based; details: DU-145, 72 h
[19] = Lipophilicity, log P of the compound; type: physicochemical; details: octanol/water
[20] = Cytotoxicity against human MDA468 cells after 72 hrs by MTS assay; type: functional, cell-based; details: MDA-MB-468, 72 h

T1 sequence (P40763 whole entry): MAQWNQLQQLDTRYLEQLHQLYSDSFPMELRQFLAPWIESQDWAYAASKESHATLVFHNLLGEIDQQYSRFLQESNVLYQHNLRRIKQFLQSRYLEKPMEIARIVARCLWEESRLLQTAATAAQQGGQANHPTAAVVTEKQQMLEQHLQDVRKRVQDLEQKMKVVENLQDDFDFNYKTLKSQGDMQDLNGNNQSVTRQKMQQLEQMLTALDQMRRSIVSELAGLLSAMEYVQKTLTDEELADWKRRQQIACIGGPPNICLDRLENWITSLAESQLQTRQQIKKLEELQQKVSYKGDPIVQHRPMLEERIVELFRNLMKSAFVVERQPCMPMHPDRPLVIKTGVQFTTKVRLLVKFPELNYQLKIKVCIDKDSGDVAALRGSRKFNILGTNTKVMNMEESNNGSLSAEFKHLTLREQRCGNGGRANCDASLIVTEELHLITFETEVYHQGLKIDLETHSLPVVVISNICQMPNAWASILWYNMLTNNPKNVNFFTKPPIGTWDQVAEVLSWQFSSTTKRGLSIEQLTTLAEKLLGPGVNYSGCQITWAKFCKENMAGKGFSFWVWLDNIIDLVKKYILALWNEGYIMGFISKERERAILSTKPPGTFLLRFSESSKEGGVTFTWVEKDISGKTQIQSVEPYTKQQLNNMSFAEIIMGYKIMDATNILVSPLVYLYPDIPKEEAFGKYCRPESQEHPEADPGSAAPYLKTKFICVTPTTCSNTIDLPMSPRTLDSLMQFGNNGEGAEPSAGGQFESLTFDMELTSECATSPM
T2 sequence (P42227 whole entry): as the sequence (P40763 whole entry) above, with E760D counted along it

SMILES: CN(CC(=O)N(Cc1ccc(C2CCCCC2)cc1)c1ccc(C(=O)O)c(O)c1)S(=O)(=O)c1c(F)c(F)c(F)c(F)c1F
inhibition [3]: Active
inhibition [4]: Active
inhibition [5]: Active
inhibition [6]: Active
inhibition [7]: Active
inhibition [8]: Active
solubility [9]: soluble
inhibition [10]: Active
inhibition [11]: Active
EC50 [12]: 16.7 µM

SMILES: COc1ccc(S(=O)(=O)N(C)CC(=O)N(Cc2ccc(C3CCCCC3)cc2)c2ccc(C(=O)O)c(O)c2)cc1
IC50 [2]: 67.4 µM

SMILES: CN(CC(=O)N(Cc1ccc(C2CCCCC2)cc1)c1ccc(C(=O)O)c(O)c1)S(=O)(=O)c1cn(C)cn1
Ki [1]: > 100 µM
IC50 [2]: > 300 µM

Now from value to compound, other results behind:

Ki [1]: 6.2 µM
IC50 [2]: 65.4 µM
SMILES: CN(CC(=O)N(Cc1ccc(C2CCCCC2)cc1)c1ccc(C(=O)O)c(O)c1)S(=O)(=O)c1ccc(-c2ccccc2)cc1

inhibition [13]: Active
Ki [14]: > 25 µM
inhibition [15]: Active
Ki [16]: > 25 µM
Ki [17]: 15 µM
SMILES: Cc1ccc(S(=O)(=O)N(C)CC(=O)N(Cc2ccc(C3CCCCC3)cc2)c2ccc(C(=O)O)c(O)c2)cc1

IC50 [2]: > 300 µM
SMILES: CN(CC(=O)N(Cc1ccc(C2CCCCC2)cc1)c1ccc(C(=O)O)c(O)c1)S(=O)(=O)c1ccc(F)cc1

solubility [9]: Insoluble
logP [19]: 5.95
SMILES: CN(CC(=O)N(Cc1ccc(C2CCCCC2)cc1)c1ccc(C(=O)O)c(O)c1)S(=O)(=O)c1cccc2ccccc12
EC50 [18]: 74.5 µM
EC50 [12]: 106 µM
EC50 [20]: 46.5 µM
